Compound activity from PubChem BioAssay.
KCNK3 inh: human KCNK3 channel inhibition, primary screen; O14649; CHO-KCNK3 thallium flux, FluxOR fluorescence; active compounds read low; actives 0.84% (n = 340,000); B-score at 10 µM;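 active = B-score under library mean minus 4 SD, starting fluorescence ratio at most library mean plus 5 SD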;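 note: more negative B-score means stronger inhibition of thallium flux through KCNK3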
KCNQ1 act: human KCNQ1 channel potentiation or activation; P51787; CHO-K1 KCNQ1, thallium flux FluxOR fluorescence; active compounds read high; B-score at 10 µM; actives 0.35% (n = 310,000); AID 2648;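 active = fluorescence ratio B-score, a plate-corrected score, at least three library SD, with initial intensity B-score within 5 SD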
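Medium – assay buffer, equal DMSO in all wells · Material – CHO-K1 cell line with stable KCNQ1 potassium channel expression · Signal – kinetic FluxOR thallium fluorescence, 10-s 1-Hz baseline, 110-s post-stimulus read · Compound – single concentration per compound, DMSO matched to controls · Schedule – 37 °C overnight plating, 90-min dark dye load, 20-min compound pretreatment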
hERG protect: shields human hERG channel from block by proarrhythmic agents; actives 0.51% (n = 310,000); AID 1511; CHO-hERG, FluxOR thallium flux, dofetilide IC70 present; activation (rescue from dofetilide block), less the hit threshold, % at 10 µM;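 active = activation above the mean of controls blocked by dofetilide plus 5 SD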;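 note: thallium influx through hERG after potassium depolarization seen as dye fluorescence rise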
KCNK9 inh: blocks the human KCNK9 two-pore domain potassium channel; Q9NPC2; HEK293 KCNK9, FluxOR thallium flux fluorescence; active compounds read low; B-score at 10 µM; actives 1.2% (n = 310,000); AID 488922;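 active = ratio B-score over 3 SD below the library mean, with starting fluorescence within 5 SD of its mean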;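 note: negative B-score means less thallium flux so channel inhibition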
Kir21 inh: blocks the mouse Kir2.1 inward-rectifier potassium channel | P35561 | HEK293-Kir2.1, FluxOR thallium flux fluorescence; active compounds read low | B-score at 10 µM | actives 0.85% (n = 310,000);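 active = fluorescence ratio B-score at or below minus 3 SD of library scores, with starting-brightness B-score within 2 SD, cut at about -4.2 in these data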;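 note: channel flux triggered by added potassium and thallium sulfate stimulus; B-score of peak minus minimum fluorescence over baseline after thallium stimulus; more negative B-score means stronger Kir2.1 block with less thallium influx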
KCNQ1 inh: blocks the human KCNQ1 potassium channel. P51787. CHO-K1 KCNQ1, FluxOR thallium flux fluorescence; active compounds read high. B-score at 10 µM. actives 1.3% (n = 310,000);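 active = compounds whose thallium flux B-score, printed positive for inhibition, exceeds three library SD while starting fluorescence stays within three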;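 note: channel opened by potassium depolarization with thallium stimulus after 20 min compound exposure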
KCNK3 confirm: confirmation of human KCNK3 two-pore domain potassium channel inhibitors | CHO-KCNK3 thallium flux, FluxOR fluorescence; 0% buffer, 100% carvedilol maximal block | shares compounds with KCNK3 inh | ratio percent of control, % at 10 µM | actives 99% (n = 2,400);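 active = ratio percent of control, averaged over triplicates, above buffer control mean plus 5 SD, cut at about 64% in these data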;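 note: ratio is the fluorescence rise from min to max over baseline after thallium stimulus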
KCNK3 uninduced: KCNK3 inhibitor counter-screen hit in non-induced cells | actives 40% (n = 2,400) | AID 651747 | non-induced KCNK3 parental cells, FluxOR thallium flux; active compounds read low | thallium flux ratio (lower = more inhibition) at 10 µM | shares compounds with KCNK3 inh;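 active = thallium flux ratio, averaged over three wells, more than 5 SD below the buffer control mean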;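 note: host cells are CHO cells without KCNK3 induction; ratio is peak minus trough fluorescence over baseline then normalized to buffer controls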
* marks the source's active call; other numbers are inactive results. Hits are enriched below; roughly 3.8% of the tested compounds scored in any of these assays.

CN(CC(=O)Nc1cccc(F)c1)CC(=O)Nc1cc(S(=O)(=O)N2CCOCC2)ccc1Cl was read as KCNK3 inh inactive.
Screening Cc1cc(C)cc(NC(=S)N(CCN2CCCCC2)Cc2ccco2)c1 returned KCNK3 inh -8.87*, KCNQ1 act inactive, hERG protect -3.1, KCNK9 inh inactive, Kir21 inh -1.91, KCNQ1 inh inactive, KCNK3 confirm 89.7* and KCNK3 uninduced inactive.
CC(C)Sc1ncnc2[nH]ncc12 was read as KCNK3 inh inactive.
`CN(C)c1nc(N)c([N+](=O)[O-])c(NCCO)n1` gave KCNK3 inh inactive, KCNQ1 act inactive, hERG protect -7.8, KCNK9 inh inactive, Kir21 inh -0.17 and KCNQ1 inh inactive.
`CCOC(=O)c1cc(C#N)c(SCC(=O)c2cc(C#N)c(SC)nc2C)[nH]c1=O` gave KCNK3 inh -10.2*, KCNQ1 act inactive, hERG protect -11.6, KCNK9 inh inactive, Kir21 inh -0.71, KCNQ1 inh inactive, KCNK3 confirm 122.3* and KCNK3 uninduced 0.133*.
For CC1CN(CC(O)COc2ccc(C#N)cc2)CCN1CC(O)COc1ccc(C#N)cc1 (centres undefined) the results were KCNK3 inh inactive, KCNQ1 act inactive, hERG protect -10.6, KCNK9 inh inactive, Kir21 inh -0.04 and KCNQ1 inh inactive.
Screening COc1ccc(C2c3cc(OC)c(OC)cc3CCN2C(=O)c2cccc([N+](=O)[O-])c2)cc1OC (centres undefined) returned KCNK3 inh inactive, KCNQ1 act inactive, hERG protect -4.5, KCNK9 inh inactive, Kir21 inh -0.26 and KCNQ1 inh inactive.
`O=[N+]([O-])c1ccc2nc(NS(=O)(=O)c3ccccc3[N+](=O)[O-])sc2c1` gave KCNK3 inh inactive, KCNQ1 act inactive, hERG protect -5.6, KCNK9 inh inactive, Kir21 inh 0.35 and KCNQ1 inh inactive.
For c1csc(-c2nc(NCC3CCCO3)c3ccccc3n2)c1 (centres undefined) the results were KCNK3 inh inactive, KCNQ1 act inactive, hERG protect -14.4, KCNK9 inh inactive, Kir21 inh -0.92 and KCNQ1 inh inactive.
For CCC(c1nnnn1Cc1ccccc1)N(Cc1ccco1)Cc1cc2cc(OC)ccc2[nH]c1=O (centres undefined) the results were KCNK3 inh inactive, KCNQ1 act inactive, hERG protect -11.4, KCNK9 inh inactive, Kir21 inh -0.43 and KCNQ1 inh inactive.
Screening CSc1ccc(/C=C(/NC(=O)c2ccco2)C(=O)N2CCCCC2)cc1 returned KCNK3 inh inactive, KCNQ1 act inactive, hERG protect -10.8, KCNK9 inh inactive, Kir21 inh 0.08 and KCNQ1 inh inactive.
Screening Cn1c(SCc2ccccc2)nc2ccsc2c1=O returned KCNK3 inh -9.84*, KCNQ1 act inactive, hERG protect -10.8, KCNK9 inh inactive, Kir21 inh -1.24, KCNQ1 inh inactive, KCNK3 confirm 104.0* and KCNK3 uninduced inactive.
Screening CC(C)Nc1cc(C(C)(C)C)nc2c(-c3ccccc3)cnn12 returned KCNK3 inh -10.3*, KCNQ1 act inactive, hERG protect -13.1, KCNK9 inh inactive, Kir21 inh -0.54, KCNQ1 inh inactive, KCNK3 confirm 81.7* and KCNK3 uninduced 0.142*.
COc1cc(/C=C2\C(=O)ON=C2c2ccccc2)cc(Cl)c1O was read as KCNK3 inh -8.87*, KCNQ1 act inactive, hERG protect -42.6, KCNK9 inh inactive, Kir21 inh -10.3*, KCNQ1 inh inactive, KCNK3 confirm 115.3* and KCNK3 uninduced 0.143*.
